The text below walks through data of ChEMBL document CHEMBL4706740, “Structure-Activity Study of Nitazoxanide Derivatives as Novel STAT3 Pathway Inhibitors” (ACS Med Chem Lett, 2021).

In data set [1] the target is Signal transducer and activator of transcription 3 (Homo sapiens) (UniProt P40763). In words: Inhibition of IL-6 induced STAT3 transcriptional activity in human HEK-Blue IL-6 cells assessed as secreted embryonic alkaline phosphatase reporter gene expression at 10 uM by microplate reader. It counts as cell-based. The procedure, abridged: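 Single-concentration screen in HEK-Blue IL-6 cells: % inhibition of the SEAP reporter read-out of STAT3 pathway activity, with viability checked by MTT in parallel. Values are averages of three independent experiments.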

A short description of data set [2]: Cytotoxicity against human HeLa cells assessed as inhibition of cell viability at 10 uM measured after 48 hrs by MTT assay. It counts as cell-based. The conditions noted are these: read-out: INH.
Data set [3] is described as follows: Half life in Sprague-Dawley rat at 25 mg/kg, IG. In kind it is ADME, organism-based. The conditions noted are these: in vivo, po. The procedure, abridged: (§1)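 Rats, n = 3 per group, received a single dose either intragastrically (25 mg/kg) or intravenously (5 mg/kg). Plasma concentration–time curves were used to derive t1/2α, t1/2β, Vd/F, CL/F, AUC0–∞, Tmax and Cmax. Absolute oral bioavailability was calculated from the ig and iv data.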

Data set [4] is described as follows: Half life in Sprague-Dawley rat at 5 mg/kg, iv. The conditions noted are these: in vivo. In kind it is ADME, organism-based. The procedure, abridged:
as §1

The nature of data set [5]: Elimination Half life in Sprague-Dawley rat at 25 mg/kg, IG. The conditions noted are these: in vivo, po, read-out: beta t1/2 (converted). In kind it is ADME, organism-based. The procedure, abridged:
as §1

A short description of data set [6]: Elimination Half life in Sprague-Dawley rat at 5 mg/kg, iv. It counts as ADME, organism-based. As to conditions: in vivo, read-out: beta t1/2 (converted). The procedure, abridged: as §1
A short description of data set [7]: Apparent volume of distribution in Sprague-Dawley rat at 25 mg/kg, IG. In kind it is ADME, organism-based. The conditions noted are these: in vivo, po.
A short description of data set [8]: Apparent volume of distribution in Sprague-Dawley rat at 5 mg/kg, iv. It counts as ADME, organism-based. The conditions noted are these: in vivo. The procedure, abridged:
as §1

A short description of data set [9]: Apparent oral clearance in Sprague-Dawley rat at 25 mg/kg, IG. It counts as ADME, organism-based. As to conditions: in vivo, read-out: CL/F (converted). The procedure, abridged: as §1
The nature of data set [10]: AUC (0 to infinity) in Sprague-Dawley rat at 25 mg/kg, IG. The conditions noted are these: in vivo, po. More on the design: route […], time infinity, dose 25 mg/kg. It counts as ADME, organism-based. A digest of the protocol:
as §1

The nature of data set [11]: AUC (0 to infinity) in Sprague-Dawley rat at 5 mg/kg, iv. The conditions noted are these: in vivo. Also noted: route intravenous, time infinity, dose 5 mg/kg. In kind it is ADME, organism-based. The procedure, abridged:
as §1

Data set [12] can be described thus: Tmax in Sprague-Dawley rat at 25 mg/kg, IG. In kind it is ADME, organism-based. As to conditions: in vivo, po.
Data set [13] in a line: Cmax in Sprague-Dawley rat at 25 mg/kg, IG. In kind it is ADME, organism-based. Also noted: route […], dose 25 mg/kg. As to conditions: in vivo, po. A digest of the protocol:
as §1

A short description of data set [14]: Cmax in Sprague-Dawley rat at 5 mg/kg, iv. It counts as ADME, organism-based. The conditions noted are these: in vivo. More on the design: route intravenous, dose 5 mg/kg. The procedure, abridged: as §1
A short description of data set [15]: Absolute bioavailability in Sprague-Dawley rat at 25 mg/kg, IG. In kind it is ADME, organism-based. As to conditions: in vivo, po. A digest of the protocol:
as §1

The subject of data set [16] is HeLa. In words: Cytotoxicity against human HeLa cells assessed as inhibition of cell viability measured after 48 hrs by MTT assay. In kind it is functional, cell-based. A digest of the protocol: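 Growth was read by MTT assay and IC50 taken from dose–response curves. Values are averages of three independent experiments.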
A short description of data set [17]: Cytotoxicity against human HEK 293T cells assessed as cell growth inhibition at 50 uM measured after 48 hrs by MTT assay. In kind it is cell-based.
Data set [18] can be described thus: Cytotoxicity against human HEK 293T cells assessed as cell growth inhibition at 10 uM measured after 48 hrs by MTT assay. In kind it is cell-based.

Chain of Signal transducer and activator of transcription 3 (Homo sapiens) (P40763 whole entry): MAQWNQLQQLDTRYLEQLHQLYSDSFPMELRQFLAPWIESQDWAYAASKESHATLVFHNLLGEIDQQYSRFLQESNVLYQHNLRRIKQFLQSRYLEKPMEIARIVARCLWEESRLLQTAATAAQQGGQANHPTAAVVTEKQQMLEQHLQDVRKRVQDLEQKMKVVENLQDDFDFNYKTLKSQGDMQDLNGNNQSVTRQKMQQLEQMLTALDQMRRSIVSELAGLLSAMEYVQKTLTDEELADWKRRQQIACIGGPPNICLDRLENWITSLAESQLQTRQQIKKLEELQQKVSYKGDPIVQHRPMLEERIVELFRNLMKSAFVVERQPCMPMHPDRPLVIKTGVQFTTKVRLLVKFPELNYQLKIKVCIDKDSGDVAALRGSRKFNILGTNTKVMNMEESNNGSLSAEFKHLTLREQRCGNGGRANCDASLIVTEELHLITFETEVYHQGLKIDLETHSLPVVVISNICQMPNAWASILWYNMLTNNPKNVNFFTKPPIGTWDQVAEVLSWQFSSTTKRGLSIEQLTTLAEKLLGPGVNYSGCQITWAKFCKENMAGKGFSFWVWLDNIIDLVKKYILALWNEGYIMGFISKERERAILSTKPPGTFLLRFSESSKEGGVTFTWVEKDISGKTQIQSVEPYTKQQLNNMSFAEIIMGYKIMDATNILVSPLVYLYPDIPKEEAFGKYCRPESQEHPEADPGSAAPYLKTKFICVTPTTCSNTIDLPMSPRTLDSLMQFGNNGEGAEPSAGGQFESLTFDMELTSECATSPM

Turning to `O=C(Nc1ncc([N+](=O)[O-])s1)c1ccccc1Br`, in data set [1], the inhibition was 25.1%. In data set [2], the cytotoxicity at 48 h, 10 µM is -10.1%.
`O=C(Nc1ncc([N+](=O)[O-])s1)c1ccc(C(F)(F)F)cc1`: the half-life in data set [3] was 114 min; in data set [4], 3.6 min; in data set [5], 666 min; in data set [6], 138 min. The Vd/F in data set [7] and in data set [8] was 0.5 L/kg each time. The CL/F in data set [9] was 0.833 mL/min/kg. The results for the total exposure AUC(0-inf) in data set [10] and in [11] were 391 µg·h/mL and 89400 ng·h/mL, respectively. Also, the time to peak (Tmax) in data set [12] came out at 4 h. For the same compound, the Cmax is 20700 ng/mL in data set [13] and 28100 ng/mL in [14]. For the same compound, in [15], the bioavailability was determined as 87.4%.
As to `O=C(Nc1ncc([N+](=O)[O-])s1)c1ccc(N2CCOCC2)cc1`, the inhibition in [1] is 9%. Moreover, in data set [2], the cytotoxicity at 48 h, 10 µM amounted to 50.6%.
In the case of `C#CCN(C(=O)c1ccc(C(F)(F)F)cc1)c1ncc([N+](=O)[O-])s1`, in data set [1], the inhibition was 9.1%.
For `CC(C)(C)c1ccc(C(=O)Nc2ncc([N+](=O)[O-])s2)cc1`, the inhibition in data set [1] was 43.7%.
Same read-out and setting: the result for `CN1CCN(c2ccc(C(=O)Nc3ncc([N+](=O)[O-])s3)cc2)CC1` reads -3.3%; that for `COc1ccc(C(=O)Nc2ncc([N+](=O)[O-])s2)cc1`, 14.9%; that for `CS(=O)(=O)c1ccc(C(=O)Nc2ncc([N+](=O)[O-])s2)cc1`, 5.3%.
The same measure, in the same setting: the same measure for `Cc1ccccc1C(=O)Nc1ncc([N+](=O)[O-])s1`: 36.4%.
The same measure, in the same setting: the result for `NS(=O)(=O)c1ccc(C(=O)Nc2ncc([N+](=O)[O-])s2)cc1` reads -9.7%; that for `O=C(Nc1ncc([N+](=O)[O-])s1)c1ccc(O)c(O)c1`, 26.7%.
On to `O=C(Nc1ncc([N+](=O)[O-])s1)c1ccc(O)cc1`, for which, in data set [1], the inhibition turned out to be 20.9%.
Same read-out and setting: the same measure for `O=C(Nc1ncc([N+](=O)[O-])s1)c1ccc(O)cc1O`: 15.5%; for `O=C(Nc1ncc([N+](=O)[O-])s1)c1ccc(S(=O)(=O)Nc2ccccc2)cc1`: 9%.
Still for that read-out and setting: the result for `O=C(Nc1ncc([N+](=O)[O-])s1)c1cccc(O)c1` reads 28.5%.
The same measure, in the same setting: the result for `O=C(Nc1ncc([N+](=O)[O-])s1)c1ccccc1` reads 35.5%; that for `O=C(Nc1ncc([N+](=O)[O-])s1)c1ccccc1Cl`, 23%; that for `O=C(Nc1ncc([N+](=O)[O-])s1)c1ccccc1F`, 22.1%.
As to `O=C(Nc1ncc([N+](=O)[O-])s1)c1ccccc1[N+](=O)[O-]`, the inhibition in data set [1] amounted to 19%.
On to `O=C(Nc1ncc([N+](=O)[O-])s1)c1ccccc1O` [TIZOXANIDE], for which, in data set [2], the cytotoxicity at 48 h, 10 µM came to 12.7%. Moreover, the half-maximal inhibitory concentration (IC50) in data set [16] was determined as 29.8 µM. For the same compound, the inhibition at 48 h, 50 µM in data set [17] was found to be 21.6%. Moreover, the inhibition at 48 h, 10 µM in [18] is -5.7%.
Take `C[C@H](NC(=O)/C(C#N)=C/c1cccc(Br)n1)c1ccccc1` [WP 1066]: the IC50 in data set [16] was determined as 4.2 µM. In addition, in [17], the inhibition at 48 h, 50 µM came out at 97.2%. The inhibition at 48 h, 10 µM in data set [18] was 79.9%.
